We go through three compounds from ChEMBL document CHEMBL2163301, “Substrates for efficient fluorometric screening employing the NAD-dependent sirtuin 5 lysine deacylase (KDAC) enzyme” (J Med Chem, 2012).

Structures can show the parent of a compound that is named as a salt. The source made the active and inactive calls. No cut-off for these calls is given here. Where a SMILES comes first, the peptide text is derived from it. The star is where a group is joined. AMC = Cc1cc(=O)oc2cc(N*)ccc12; Tfa = O=C(C(F)(F)F)*

For data set [1], the system named is CC(=O)N[C@@H](CC(C)C)C(=O)NCC(=O)N[C@@H](CCCCNC(=O)CCC(=O)O)C(=O)Nc1ccc2c(C)cc(=O)oc2c1. Put plainly: (§1) Ratio of Kcat to Km for human SIRT5 assessed as desuccinylation of compound after 1 hr by Michaelis-Menten plot analysis. The essentials: (§2)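 Recombinant human SIRT5 with fluorogenic succinyllysine-AMC substrate and NAD in Tris-Cl buffer pH 8.0 containing BSA, with in situ AMC release by Lys-C or trypsin developer. Fluorescence (ex 360/em 460 nm) read every 30 s for at least 30 min at 25 °C to give initial rates over a substrate concentration series. Km and Vmax from Michaelis-Menten fit; kcat from AMC standard curve and supplier enzyme concentration.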

Data set [2] deals with CC(=O)N[C@@H](CCCCNC(=O)CCC(=O)O)C(=O)Nc1ccc2c(C)cc(=O)oc2c1. The description is as §1. The essentials: as §2
Data set [3] concerns CC(=O)N[C@@H](CC(C)C)C(=O)NCC(=O)N[C@@H](CCCCNC(=O)CCC(=O)O)C(=O)Nc1ccc2c(C)cc(=O)oc2c1. Description: (§3) Activity of human SIRT5 assessed as desuccinylation of compound after 1 hr by Michaelis-Menten plot analysis. The essentials:
as §2

The test system of data set [4] is CC(=O)N[C@@H](CCCCNC(=O)CCC(=O)O)C(=O)Nc1ccc2c(C)cc(=O)oc2c1. The data set is described as §3. The essentials: as §2
Data set [5] concerns the target NAD-dependent protein deacylase sirtuin-6 (Homo sapiens) (UniProt Q8N6T7). Description: Activity of human SIRT6 assessed as decrotonylation of compound at 50 uM after 1 hr by trypsin developer-based fluorescence assay. The method in brief:
(§4)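 Recombinant sirtuin at 1 μg per 50 μL reaction, with SIRT1-GST fusion as the SIRT1 source. Fluorogenic substrate and NAD incubated in Tris-Cl buffer pH 8.0 with BSA (1 mg/mL) for 1 h at 37 °C. Developer with nicotinamide (2 mM) and trypsin (0.4 mg/mL) added, 15–30 min at room temperature. Fluorescence read at ex 360/em 460 nm and normalized to no-enzyme wells. At least two experiments in duplicate.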

Data set [6] deals with T1, NAD-dependent protein deacetylase sirtuin-3, mitochondrial (Homo sapiens) (UniProt Q9NTG7).
T1 sequence (whole entry): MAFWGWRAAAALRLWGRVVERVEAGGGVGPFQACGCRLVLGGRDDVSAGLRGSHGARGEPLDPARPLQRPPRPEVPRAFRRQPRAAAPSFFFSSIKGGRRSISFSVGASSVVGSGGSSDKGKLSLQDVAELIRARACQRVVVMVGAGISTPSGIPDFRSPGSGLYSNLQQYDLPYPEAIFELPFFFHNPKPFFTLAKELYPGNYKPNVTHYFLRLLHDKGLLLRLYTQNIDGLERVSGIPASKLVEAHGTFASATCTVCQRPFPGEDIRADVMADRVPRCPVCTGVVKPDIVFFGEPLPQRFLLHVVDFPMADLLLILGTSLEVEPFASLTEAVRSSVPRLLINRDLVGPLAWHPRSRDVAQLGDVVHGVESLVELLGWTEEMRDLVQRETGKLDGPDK
Description: Activity of human SIRT3 assessed as decrotonylation of compound at 50 uM after 1 hr by trypsin developer-based fluorescence assay. The method in brief:
as §4

Data set [7] has as its target NAD-dependent protein deacylase sirtuin-5, mitochondrial (Homo sapiens) (UniProt Q9NXA8). Put plainly: Activity of human SIRT5 assessed as decrotonylation of compound at 50 uM after 1 hr by trypsin developer-based fluorescence assay. The essentials:
as §4

The target of data set [8] is T2, NAD-dependent protein deacetylase sirtuin-2 (Homo sapiens) (UniProt Q8IXJ6).
T2 sequence (whole entry): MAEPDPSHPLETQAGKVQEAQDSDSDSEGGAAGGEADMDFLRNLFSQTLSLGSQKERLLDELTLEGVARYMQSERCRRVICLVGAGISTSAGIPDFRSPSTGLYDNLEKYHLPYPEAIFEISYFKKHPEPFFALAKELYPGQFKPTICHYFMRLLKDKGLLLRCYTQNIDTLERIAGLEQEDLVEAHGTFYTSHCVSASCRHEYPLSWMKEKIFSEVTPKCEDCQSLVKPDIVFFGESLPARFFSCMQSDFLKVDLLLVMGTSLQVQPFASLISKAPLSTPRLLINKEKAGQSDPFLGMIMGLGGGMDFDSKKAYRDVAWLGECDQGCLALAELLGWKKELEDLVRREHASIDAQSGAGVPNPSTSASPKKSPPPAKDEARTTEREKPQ
Description: Activity of human SIRT2 assessed as decrotonylation of compound at 50 uM after 1 hr by trypsin developer-based fluorescence assay. The method in brief: as §4

Data set [9] has as its target T3, NAD-dependent protein deacetylase sirtuin-1 (Homo sapiens) (UniProt Q96EB6).
T3 sequence (whole entry): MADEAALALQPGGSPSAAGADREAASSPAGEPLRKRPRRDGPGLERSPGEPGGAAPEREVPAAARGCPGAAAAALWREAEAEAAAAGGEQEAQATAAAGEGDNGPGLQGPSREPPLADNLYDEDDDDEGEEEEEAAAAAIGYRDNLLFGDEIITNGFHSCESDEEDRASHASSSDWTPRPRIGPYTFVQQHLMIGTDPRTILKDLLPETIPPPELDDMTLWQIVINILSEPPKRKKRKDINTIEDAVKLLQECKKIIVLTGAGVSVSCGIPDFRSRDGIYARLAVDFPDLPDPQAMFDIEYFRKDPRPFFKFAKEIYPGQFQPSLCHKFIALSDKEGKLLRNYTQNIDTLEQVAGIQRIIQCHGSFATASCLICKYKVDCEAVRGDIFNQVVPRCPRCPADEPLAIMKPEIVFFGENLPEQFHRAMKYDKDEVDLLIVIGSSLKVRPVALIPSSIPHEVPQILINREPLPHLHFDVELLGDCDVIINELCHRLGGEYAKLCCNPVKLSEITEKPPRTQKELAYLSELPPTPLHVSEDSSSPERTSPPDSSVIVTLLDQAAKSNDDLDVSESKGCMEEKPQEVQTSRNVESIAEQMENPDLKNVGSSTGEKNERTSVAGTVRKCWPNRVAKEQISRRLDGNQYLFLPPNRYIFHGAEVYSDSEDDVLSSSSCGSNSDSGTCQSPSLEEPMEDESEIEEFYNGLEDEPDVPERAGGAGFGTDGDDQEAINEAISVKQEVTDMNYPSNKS
Description: Activity of human SIRT1 assessed as decrotonylation of compound at 50 uM after 1 hr by trypsin developer-based fluorescence assay. The method in brief:
as §4

Chain of NAD-dependent protein deacylase sirtuin-5, mitochondrial (Homo sapiens), Q9NXA8 (Q9NXA8 whole entry): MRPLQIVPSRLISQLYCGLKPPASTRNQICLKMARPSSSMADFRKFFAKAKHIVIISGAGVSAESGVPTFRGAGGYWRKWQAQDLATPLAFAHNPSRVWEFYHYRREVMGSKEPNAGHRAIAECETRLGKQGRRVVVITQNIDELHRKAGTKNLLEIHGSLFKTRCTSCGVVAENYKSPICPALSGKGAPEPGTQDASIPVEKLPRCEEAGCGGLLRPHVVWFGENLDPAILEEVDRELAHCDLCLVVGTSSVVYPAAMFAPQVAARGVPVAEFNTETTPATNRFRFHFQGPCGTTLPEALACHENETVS
Chain of NAD-dependent protein deacylase sirtuin-6 (Homo sapiens) (Q8N6T7 whole entry, the tested form may be a part): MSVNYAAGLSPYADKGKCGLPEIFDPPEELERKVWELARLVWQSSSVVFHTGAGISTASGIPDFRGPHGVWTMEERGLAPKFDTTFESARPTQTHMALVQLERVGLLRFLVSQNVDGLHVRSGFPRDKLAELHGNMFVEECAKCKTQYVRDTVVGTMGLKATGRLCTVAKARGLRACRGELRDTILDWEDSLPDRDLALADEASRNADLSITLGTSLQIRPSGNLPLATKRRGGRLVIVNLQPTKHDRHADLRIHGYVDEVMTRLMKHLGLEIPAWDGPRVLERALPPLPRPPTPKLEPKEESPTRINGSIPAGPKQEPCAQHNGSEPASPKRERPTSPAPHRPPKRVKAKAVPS
Chain of NAD-dependent protein deacylase sirtuin-5, mitochondrial (Homo sapiens) (Q9NXA8 37-310 limits assumed): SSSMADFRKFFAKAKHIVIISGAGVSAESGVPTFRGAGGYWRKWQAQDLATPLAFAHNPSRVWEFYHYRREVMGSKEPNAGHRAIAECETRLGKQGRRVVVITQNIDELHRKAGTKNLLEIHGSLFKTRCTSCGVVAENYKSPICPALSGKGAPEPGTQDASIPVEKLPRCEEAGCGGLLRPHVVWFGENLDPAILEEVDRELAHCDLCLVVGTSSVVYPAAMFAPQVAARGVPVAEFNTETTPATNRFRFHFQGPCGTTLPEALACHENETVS

Regarding “NAD-dependent protein deacylase sirtuin-5, mitochondrial (Homo sapiens), Q9NXA8”, the kcat/Km in data set [1] turned out to be 9.2 ×10² /s/M; in [2], 1.1 ×10² /s/M. Also, the Km is 33 µM in data set [3] and 84 µM in [4]. For the same compound, the Vmax in [3] amounted to 1.9 nM/s; in data set [4], 5.6 ×10⁻⁴ µM/s. The kcat came to 3 ×10⁻² /s in data set [3] and 9 ×10⁻³ /s in [4].

For the compound `CC(=O)N[C@@H](CC(C)C)C(=O)NCC(=O)N[C@@H](CCCCNC(=O)C(F)(F)F)C(=O)Nc1ccc2c(C)cc(=O)oc2c1` (Ac-Leu-Gly-Lys(Tfa)-{AMC}), the outcome in data set [5], in data set [6], in [7] and in data set [8] was inactive. In addition, in data set [9], the result was Active.

Regarding `C/C=C/C(=O)NCCCC[C@H](NC(=O)CNC(=O)[C@H](CC(C)C)NC(C)=O)C(=O)Nc1ccc2c(C)cc(=O)oc2c1`, the result in [5], in data set [6], in data set [7], in [8] and in data set [9] was inactive.

Usually Km stands for the substrate concentration at which the rate is half of its maximum.
